Source: ChEMBL document CHEMBL3124762, “De-novo designed library of benzoylureas as inhibitors of BCL-XL: synthesis, structural and biochemical characterization” (J Med Chem, 2014)

Columns and labels:
[1] = Inhibition of binding of biotinylated mouse BIM BH3-26mer peptide to GST-tagged mouse BCL-Xl delta C25 mutant by AlphaScreen/[…] assay
Procedure, shortened: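 Bead-based AlphaScreen competition: compounds titrated by serial dilution from 150 µM against GST-BCL-XL ΔC25 (0.6 nM final) and biotinylated BIM BH3 26-mer (5.0 nM final). Anti-GST acceptor and streptavidin donor beads at 15 µg/mL each. Protein/acceptor and peptide/donor pairs pre-incubated 30 min. Compound plus protein complex 30 min, then peptide complex 4 h at room temperature. 1% DMSO final. IC50 from at least two separate experiments.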

[2] = Inhibition of binding of wild type mBIMBH3 peptide to human/mouse chimeric MCL1 by surface plasmon resonance competition experiment
Procedure, shortened: (§1)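 Solution competition SPR: recombinant pro-survival protein (10 nM) incubated 2 h with compound (25–0.024 µM) in HEPES 10 mM, 150 mM NaCl, 3.4 mM EDTA, 0.005% Tween 20, pH 7.4. Mixture then injected over CM5 chip bearing immobilized wild-type mBIMBH3 26-mer, with inert mutant mBIMBH3 surface as reference. IC50 is the mean of three independent experiments ± SEM.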

Bcl-2-like protein 2 = Bcl-2-like protein 2 (Homo sapiens, UniProt Q92843, A128E/C29S); experiment: Inhibition of binding of wild type mBIMBH3 peptide to human Bcl-W delta C29 (C29S/A128E) mutant by surface plasmon resonance competition experiment; procedure, shortened: as §1
[3] = Inhibition of binding of wild type mBIMBH3 peptide to human Bcl-2 delta C22 mutant by surface plasmon resonance competition experiment; procedure, shortened: as §1
[4] = Inhibition of binding of wild type mBIMBH3 peptide to human Bcl-XL delta C24 mutant by surface plasmon resonance competition experiment; procedure, shortened: as §1
[5] = target: Bcl-2-related protein A1 (Mus musculus) (UniProt Q07440); experiment: Inhibition of binding of wild type mBIMBH3 peptide to mouse Bcl-2-related protein A1 by surface plasmon resonance competition experiment
Bcl-2-like protein 1 [6] = target: T1, Bcl-2-like protein 1 (Homo sapiens, UniProt Q07817); experiment: Direct binding affinity to Bcl-XL (unknown origin) pre-saturated with 26-mer-wt-Bim assessed as dissociation constant measured for 120 secs by surface plasmon resonance
Procedure, shortened: (§2)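 Biacore S51 direct binding. GST-BCL-XL captured on an amine-coupled anti-GST antibody surface (about 1200 RU), in phosphate buffer pH 7.4 with 150 mM NaCl, 1 mM EDTA, 0.03% Tween 20 and 5% DMSO. Each cycle, 30 nM wt-BIM 26-mer pre-blocks the groove on the reference spot. Double referencing, 4–6% DMSO solvent correction, 1:1 fit with mass transport; Kd = kd/ka.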

Bcl-2-like protein 1 [7] = target: T1, Bcl-2-like protein 1; experiment: Direct binding affinity to free Bcl-XL (unknown origin) assessed as […] measured for 60 secs by surface plasmon resonance; procedure, shortened: as §2

T1 sequence (Q07817 whole entry): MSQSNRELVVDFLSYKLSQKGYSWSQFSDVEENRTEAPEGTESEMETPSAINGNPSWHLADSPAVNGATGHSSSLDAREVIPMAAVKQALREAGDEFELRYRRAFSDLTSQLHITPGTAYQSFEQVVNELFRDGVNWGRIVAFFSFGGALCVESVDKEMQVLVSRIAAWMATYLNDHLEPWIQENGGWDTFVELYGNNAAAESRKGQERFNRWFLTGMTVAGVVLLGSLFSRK
Chain of Bcl-2-related protein A1 (Mus musculus) (Q07440 whole entry, looked up): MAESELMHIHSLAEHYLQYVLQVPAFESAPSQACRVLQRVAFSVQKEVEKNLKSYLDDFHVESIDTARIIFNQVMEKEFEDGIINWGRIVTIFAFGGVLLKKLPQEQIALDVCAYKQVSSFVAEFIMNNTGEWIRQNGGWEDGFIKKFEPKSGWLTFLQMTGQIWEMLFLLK
Chain of Bcl-2-like protein 2 (Q92843 2-193 C29S/A128E limits assumed): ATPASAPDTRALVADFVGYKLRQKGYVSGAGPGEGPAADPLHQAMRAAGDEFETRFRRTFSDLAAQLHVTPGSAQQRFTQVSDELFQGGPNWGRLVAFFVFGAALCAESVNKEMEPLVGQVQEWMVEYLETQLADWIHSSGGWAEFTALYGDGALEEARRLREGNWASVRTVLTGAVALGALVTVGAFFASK

SMILES	IC50 [1]	also measured
CCCN(C(=O)N[C@@H](Cc1ccc(O)cc1)C(=O)O)C(=O)c1cccc(-c2ccccc2)c1	> 150 µM	
CCCN(C(=O)NCCSCc1ccccc1)C(=O)c1cccc(-c2ccccc2)c1	> 150 µM	
CCCN(C(=O)N[C@@H](CSCc1ccccc1)C(=O)O)C(=O)c1cccc(-c2ccc(Cl)c(Cl)c2)c1	78 µM	
CCCN(C(=O)N[C@@H](CSCCc1ccccc1)C(=O)O)C(=O)c1cccc(C#Cc2ccccc2)c1	21 µM	
CCCN(C(=O)N[C@@H](CSCC(C)C)C(=O)O)C(=O)c1cccc(C#Cc2ccc(C(C)(C)C)cc2)c1	> 150 µM	
CCCN(C(=O)N[C@@H](CSCC(C)C)C(=O)O)C(=O)c1cccc(C#Cc2ccc(Oc3ccccc3)cc2)c1	> 150 µM	
CCCN(C(=O)N[C@@H](CSCc1ccccc1)C(=O)O)C(=O)c1cccc(-c2ccc(OC)cc2)c1	> 150 µM	
CCCN(C(=O)N[C@@H](CSCc1ccccc1)C(=O)O)C(=O)c1cccc(Cc2ccccc2)c1	> 150 µM	
CCCN(C(=O)N[C@@H](CSCC(C)C)C(=O)O)C(=O)c1cccc(C#Cc2ccccc2)c1	15 µM	
CCCN(C(=O)N[C@@H](CSCc1ccccc1)C(=O)O)C(=O)c1cccc(-c2ccc(C)cc2)c1	77 µM	
O=C(NS(=O)(=O)c1ccc(NCCSc2ccccc2)c([N+](=O)[O-])c1)c1ccc(-c2ccc(F)cc2)cc1		IC50 [2]: 22 µM; IC50 (Bcl-2-like protein 2): > 25 µM; IC50 [3]: 14.7 µM; IC50 [4]: 0.196 µM; IC50 [5]: 14.2 µM
CCCN(C(=O)N[C@@H](CSCc1ccc(Br)cc1)C(=O)O)C(=O)c1cccc(C#Cc2ccc(F)cc2F)c1	13 µM	Kd (Bcl-2-like protein 1 [6]): 4 µM; Kd (Bcl-2-like protein 1 [7]): 6.9 µM
CCCN(C(=O)N[C@@H](CSCc1ccccc1)C(=O)O)C(=O)c1cccc(-c2cccc3ccccc23)c1	62 µM	
CC(C)N(C(=O)N[C@@H](CSCc1ccccc1)C(=O)O)C(=O)c1cccc(-c2ccccc2)c1	> 150 µM	
CCCN(C(=O)N[C@@H](CSCC(C)C)C(=O)O)C(=O)c1cccc(C#Cc2ccc(F)cc2)c1	9 µM	
CCCN(C(=O)N[C@@H](CSCc1ccccc1)C(=O)O)C(=O)c1cccc(-c2ccc3ccccc3c2)c1	63 µM	
CCCN(C(=O)N[C@@H](CSCc1ccccc1)C(=O)O)C(=O)c1cccc(/C=C/c2ccccc2)c1	141 µM	
CCCN(C(=O)N[C@@H](CSCc1ccc(OC)cc1)C(=O)O)C(=O)c1cccc(C#Cc2ccccc2)c1	21 µM	
CCCN(C(=O)N[C@@H](CSCc1ccccc1-c1ccccc1)C(=O)O)C(=O)c1cccc(C#Cc2ccccc2)c1	146 µM	
CCCN(C(=O)N[C@@H](CSCC(C)C)C(=O)O)C(=O)c1cccc(C#Cc2ccccc2C)c1	57 µM	
CCCN(C(=O)N[C@@H](CSCc1ccccc1)C(=O)O)C(=O)c1cccc(C#Cc2ccccc2)c1	35 µM	
CCCN(C(=O)N[C@@H](CSCC(C)C)C(=O)O)C(=O)c1cccc(C#Cc2cccc(C)c2)c1	51 µM	
O=C(O)[C@H](CSCc1ccccc1)NC(=O)N(Cc1ccccc1)C(=O)c1cccc(-c2ccccc2)c1	> 150 µM	
CCCN(C(=O)N[C@@H](CSCc1ccccc1)C(=O)O)C(=O)c1cccc(-c2ccc(F)cc2)c1	125 µM	
CCCN(C(=O)N[C@@H](CSCC(C)C)C(=O)O)C(=O)c1cccc(C#Cc2cccc(F)c2)c1	69 µM	
CCCN(C(=O)N[C@@H](CCc1ccccc1)C(=O)O)C(=O)c1cccc(-c2ccccc2)c1	> 150 µM	

SMILES	IC50 [1]	also measured
CCCN(C(=O)N[C@@H](Cc1c[nH]c2ccccc12)C(=O)O)C(=O)c1cccc(-c2ccccc2)c1	108 µM	
CCCN(C(=O)N[C@@H](CC(C)C)C(=O)O)C(=O)c1cccc(-c2ccccc2)c1	> 150 µM	
CCCN(C(=O)N[C@@H](Cc1ccc2ccccc2c1)C(=O)O)C(=O)c1cccc(-c2ccccc2)c1	> 150 µM	
CCC(C)N(C(=O)N[C@@H](CSCc1ccccc1)C(=O)O)C(=O)c1cccc(-c2ccccc2)c1 (some centres undefined)	> 150 µM	
CCCN(C(=O)N[C@@H](CSc1ccccc1)C(=O)O)C(=O)c1cccc(C#Cc2ccccc2)c1	25 µM	
CCCCN(C(=O)N[C@@H](CSCc1ccccc1)C(=O)O)C(=O)c1cccc(-c2ccccc2)c1	138 µM	
CCCN(C(=O)N[C@@H](CSCC(C)C)C(=O)O)C(=O)c1cccc(C#Cc2ccc(F)cc2F)c1	22 µM	IC50 [2]: > 25 µM; IC50 (Bcl-2-like protein 2): > 25 µM; IC50 [3]: > 25 µM; IC50 [4]: 4.4 µM; Kd (Bcl-2-like protein 1 [6]): 2.1 µM; Kd (Bcl-2-like protein 1 [7]): 4.9 µM; IC50 [5]: > 25 µM
CCCN(C(=O)N[C@@H](CSCC(C)C)C(=O)O)C(=O)c1cccc(C#Cc2ccccc2F)c1	39 µM	
CCCN(C(=O)N[C@@H](CSCc1ccccc1)C(=O)O)C(=O)c1cccc(-c2ccccc2Cl)c1	102 µM	
CCCN(C(=O)N[C@@H](CSCCCc1ccccc1)C(=O)O)C(=O)c1cccc(C#Cc2ccccc2)c1	73 µM	
CCCN(C(=O)N[C@@H](CSCC(C)C)C(=O)O)C(=O)c1cccc(C#Cc2ccncc2)c1	> 150 µM	
CCCN(C(=O)NC)C(=O)c1cccc(-c2ccccc2)c1	> 150 µM	
CCCN(C(=O)N[C@@H](CSCC(C)C)C(=O)O)C(=O)c1cccc(C#Cc2cccnc2)c1	> 150 µM	
CCCN(C(=O)N[C@@H](CSCc1ccccc1)C(=O)O)C(=O)c1cccc(CCc2ccccc2)c1	55 µM	
CCCN(C(=O)N[C@@H](CSCc1ccccc1)C(=O)O)C(=O)c1cccc(-c2ccccc2)c1	109 µM	
CCCN(C(=O)N[C@@H](CSCc1ccccc1)C(N)=O)C(=O)c1cccc(-c2ccccc2)c1	> 150 µM	
CCN(C(=O)N[C@@H](CSCc1ccccc1)C(=O)O)C(=O)c1cccc(-c2ccccc2)c1	128 µM	
CCCN(C(=O)N[C@@H](CSCC1CCCCC1)C(=O)O)C(=O)c1cccc(C#Cc2ccccc2)c1	42 µM	
CCCSC[C@H](NC(=O)N(CCC)C(=O)c1cccc(C#Cc2ccccc2)c1)C(=O)O	21 µM	
CCCN(C(=O)N[C@@H](CSCC(C)C)C(=O)O)C(=O)c1cccc(C#Cc2ccc(C)cc2)c1	50 µM	
CCCN(C(=O)N[C@@H](Cc1ccccc1)C(=O)O)C(=O)c1cccc(-c2ccccc2)c1	> 150 µM	
CCCN(C(=O)N[C@@H](CSCc1ccccc1)C(=O)O)C(=O)c1cccc(-c2ccc(Cl)cc2)c1	86 µM	
CCCN(C(=O)N[C@@H](CSC(C)C)C(=O)O)C(=O)c1cccc(C#Cc2ccccc2)c1	33 µM	
CCCN(C(=O)N[C@@H](CSCc1ccccc1)C(=O)OC)C(=O)c1cccc(-c2ccccc2)c1	> 150 µM	
Cc1ccc(CN(C(=O)N[C@@H](CSCc2ccccc2)C(=O)O)C(=O)c2cccc(-c3ccccc3)c2)cc1	> 150 µM	
